Reference: ChEMBL document CHEMBL1147105, “In vitro and in vivo activities of PD 0305970 and PD 0326448, new bacterial gyrase/topoisomerase inhibitors with potent antibacterial activities versus multidrug-resistant gram-positive and fastidious organism groups” (2007)

How the values were obtained:
Klebsiella pneumoniae [1] = assay: Antibacterial activity against Klebsiella pneumoniae; format: functional
In short: (§1)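 Broth microdilution MIC following CLSI guidelines, in cation-adjusted Mueller-Hinton broth, incubated at 35°C. Recent clinical isolates and reference strains, with identity confirmed by automated and standard microbiological methods. Results reported as MIC range, MIC50 and MIC90.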

Haemophilus influenzae [2] = assay: Antibacterial activity against beta-lactamase negative Haemophilus influenzae; format: functional
In short: (§2)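 Broth microdilution MIC following CLSI guidelines, in Haemophilus test medium at 35°C.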

Finegoldia magna = assay: Antibacterial activity against Peptostreptococcus magnus; format: functional
In short: (§3)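 Anaerobic broth microdilution MIC following CLSI guidelines, in supplemented Brucella broth. Run in an anaerobe chamber under 5% CO2, 5% H2 and 90% N2 at 35°C, and read after 48 h. Reported as MIC range, MIC50 and MIC90.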

Streptococcus pneumoniae [3] = assay: Antibacterial activity against penicillin-susceptible Streptococcus pneumoniae; format: functional
In short: (§4)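 Broth microdilution MIC per CLSI guidelines, incubated at 35°C. Cation-adjusted Mueller-Hinton broth for nonfastidious organisms and staphylococci. Streptococci tested in the same broth with 3% lysed horse blood. Anaerobes tested in supplemented Brucella broth inside an anaerobe chamber (5% CO2, 5% H2, 90% N2), read after 48 h. Strains were mainly recent clinical isolates with confirmed identity.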

Enterococcus faecalis [4] = assay: Antibacterial activity against beta-lactamase positive Enterococcus faecalis; format: functional
In short: (§5)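 MIC by CLSI broth microdilution for nonfastidious organisms, in cation-adjusted Mueller-Hinton broth incubated at 35°C.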

Proteus vulgaris = assay: Antibacterial activity against Proteus vulgaris; format: functional; in short: as §1
Staphylococcus aureus [5] = assay: Antibacterial activity against vancomycin-intermediate Staphylococcus aureus; format: functional; in short: as §4
Enterococcus faecium [6] = assay: Antibacterial activity against VanB-resistant Enterococcus faecium; format: functional; in short: as §4
Haemophilus influenzae [7] = assay: Antibacterial activity against beta-lactamase positive Haemophilus influenzae; format: functional; in short: as §2
Streptococcus pneumoniae [8] = assay: Antibacterial activity against levofloxacin-resistant Streptococcus pneumoniae; format: functional; in short: as §4
[9] = test system: Peptostreptococcus anaerobius; assay: Antibacterial activity against Peptostreptococcus anaerobius; format: functional; in short: as §3
[10] = test system: Prevotella melaninogenica; assay: Antibacterial activity against Prevotella melaninogenica; format: functional; in short: as §3
Streptococcus salivarius = assay: Antibacterial activity against Streptococcus salivarius; format: functional
In short: (§6)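 Broth microdilution MIC following CLSI guidelines, in cation-adjusted Mueller-Hinton broth with 3% lysed horse blood. Plates incubated at 35°C. Clinical isolates and reference strains, with identity confirmed by standard microbiological methods.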

Prevotella buccae = assay: Antibacterial activity against Prevotella buccae; format: functional; details: Segatella buccae; in short: as §3
Serratia marcescens = assay: Antibacterial activity against Serratia marcescens; format: functional; in short: as §1
Salmonella typhimurium = assay: Antibacterial activity against Salmonella enterica serovar Typhimurium; format: functional, Salmonella enterica subsp. enterica serovar Typhimurium; in short: as §1
Neisseria meningitidis = assay: Antibacterial activity against Neisseria meningitidis; format: functional
In short: (§7)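 MIC by broth microdilution in gonococcal broth, incubated at 35°C in 5% CO2. Reported as MIC range, MIC50 and MIC90.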

Klebsiella aerogenes = assay: Antibacterial activity against Enterobacter aerogenes; format: functional; in short: as §1
Prevotella corporis = assay: Antibacterial activity against Prevotella corporis; format: functional; in short: as §3
Neisseria gonorrhoeae = assay: Antibacterial activity against Neisseria gonorrhoeae; format: functional; in short: as §7
[11] = test system: Stenotrophomonas maltophilia; assay: Antibacterial activity against Stenotrophomonas maltophilia; format: functional; in short: as §1
Streptococcus equinus = assay: Antibacterial activity against Streptococcus bovis; format: functional; in short: as §6
Legionella pneumophila = assay: Antibacterial activity against Legionella pneumophila; format: functional
In short: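 Broth microdilution MIC per CLSI guidelines, run in buffered yeast extract α-ketoglutarate broth at 35°C and read after 48 h.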

Corynebacterium sp. = assay: Antibacterial activity against Corynebacterium sp.; format: functional
In short: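 Broth microdilution MIC following CLSI guidelines, in cation-adjusted Mueller-Hinton broth containing 3% lysed horse blood, incubated at 35°C. Clinical isolates with identity confirmed. Reported as MIC range, MIC50 and MIC90.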

Fusobacterium sp. = assay: Antibacterial activity against Fusobacterium sp.; format: functional; in short: as §3
Acinetobacter sp. = assay: Antibacterial activity against Acinetobacter sp.; format: functional; in short: as §1
[12] = test system: Parabacteroides distasonis; assay: Antimicrobial activity against Bacteroides distasonis; format: functional
In short: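 Anaerobic broth microdilution MIC following CLSI guidelines, in supplemented Brucella broth. Incubated at 35°C in a chamber under 5% CO2, 5% H2 and 90% N2. Read after 48 h.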

Pseudomonas aeruginosa = assay: Antibacterial activity against Pseudomonas aeruginosa; format: functional; in short: as §1
Enterococcus faecalis [13] = assay: Antibacterial activity against VanA-resistant Enterococcus faecalis; format: functional; in short: as §4
[14] = test system: Staphylococcus epidermidis; assay: Antibacterial activity against oxacillin-resistant Staphylococcus epidermidis; format: functional; in short: as §4
Enterococcus faecium [15] = assay: Antibacterial activity against VanA-resistant Enterococcus faecium; format: functional; in short: as §4
Prevotella sp. = assay: Antibacterial activity against Prevotella sp.; format: functional; in short: as §3
Citrobacter koseri = assay: Antibacterial activity against Citrobacter diversus; format: functional; in short: as §1
Enterobacter cloacae = assay: Antibacterial activity against Enterobacter cloacae; format: functional; in short: as §1
Morganella morganii = assay: Antibacterial activity against Morganella morganii; format: functional; in short: as §1
Shigella sonnei = assay: Antibacterial activity against Shigella sonnei; format: functional; in short: as §1
Staphylococcus aureus [16] = assay: Antibacterial activity against oxacillin and levofloxacin-resistant Staphylococcus aureus; format: functional; in short: as §4
Streptococcus pneumoniae [17] = assay: Antibacterial activity against penicillin-intermediate resistant Streptococcus pneumoniae; format: functional; in short: as §4
Clostridium perfringens = assay: Antibacterial activity against Clostridium perfringens; format: functional; in short: as §4
[18] = test system: Staphylococcus epidermidis; assay: Antibacterial activity against oxacillin-susceptible Staphylococcus epidermidis; format: functional; in short: as §5
Streptococcus pneumoniae [19] = assay: Antibacterial activity against penicillin-resistant Streptococcus pneumoniae; format: functional; in short: as §4
Staphylococcus aureus [20] = assay: Antibacterial activity against oxacillin-resistant Staphylococcus aureus; format: functional; in short: as §4
Streptococcus pyogenes = assay: Antibacterial activity against Streptococcus pyogenes; format: functional; in short: as §6
Proteus mirabilis = assay: Antibacterial activity against Proteus mirabilis; format: functional; in short: as §1
Escherichia coli = assay: Antibacterial activity against Escherichia coli; format: functional; in short: as §1
Streptococcus mitis = assay: Antibacterial activity against Streptococcus mitis; format: functional; in short: as §6
Klebsiella pneumoniae [21] = assay: Antibacterial activity against beta-lactamase positive Klebsiella pneumoniae; format: functional; in short: as §5

Cc1c(N2CC[C@@H]([C@H](C)N)C2)c(F)cc2c(=O)[nH]c(=O)n(C3CC3)c12
0.06 µg/mL: MIC (Finegoldia magna) | MIC90 (Streptococcus pneumoniae [3]) | MIC (Enterococcus faecalis [4]) | MIC50 (Streptococcus pneumoniae [8]) | MIC90 (Streptococcus pneumoniae [8]) | MIC [9] | MIC90 (Streptococcus salivarius) | MIC50 (Streptococcus equinus) | MIC90 (Streptococcus equinus) | MIC50 (Streptococcus pneumoniae [17]) | MIC90 (Streptococcus pneumoniae [19]) | MIC90 (Streptococcus mitis)
0.25 µg/mL: MIC50 (Haemophilus influenzae [2]) | MIC (Staphylococcus aureus [5]) | MIC (Enterococcus faecalis [13]) | MIC50 [14] | MIC90 [14] | MIC50 (Staphylococcus aureus [20])
64 µg/mL: MIC90 (Klebsiella aerogenes) | MIC90 [11] | MIC90 (Acinetobacter sp.) | MIC90 (Klebsiella pneumoniae [21])
16 µg/mL: MIC90 (Klebsiella pneumoniae [1]) | MIC50 [12] | MIC90 (Enterobacter cloacae)
32 µg/mL: MIC90 (Serratia marcescens) | MIC50 [11] | MIC90 [12] | MIC90 (Morganella morganii)
0.5 µg/mL: MIC90 (Haemophilus influenzae [2]) | MIC50 (Haemophilus influenzae [7]) | MIC50 [10] | MIC50 (Prevotella buccae) | MIC50 (Neisseria meningitidis) | MIC50 (Prevotella corporis) | MIC50 (Neisseria gonorrhoeae) | MIC50 (Legionella pneumophila) | MIC90 (Legionella pneumophila) | MIC50 (Corynebacterium sp.) | MIC50 (Prevotella sp.) | MIC90 (Staphylococcus aureus [20])
4 µg/mL: MIC50 (Klebsiella pneumoniae [1]) | MIC50 (Serratia marcescens) | MIC90 (Salmonella typhimurium) | MIC50 (Acinetobacter sp.) | MIC90 (Shigella sonnei) | MIC90 (Staphylococcus aureus [16])
1 µg/mL: MIC (Enterococcus faecium [6]) | MIC90 (Haemophilus influenzae [7]) | MIC90 (Neisseria meningitidis) | MIC90 (Neisseria gonorrhoeae) | MIC90 (Corynebacterium sp.) | MIC50 (Enterococcus faecium [15]) | MIC50 (Staphylococcus aureus [16])
2 µg/mL: MIC (Proteus vulgaris) | MIC90 [10] | MIC90 (Prevotella buccae) | MIC50 (Salmonella typhimurium) | MIC90 (Prevotella corporis) | MIC90 (Enterococcus faecium [15]) | MIC90 (Prevotella sp.) | MIC50 (Citrobacter koseri) | MIC50 (Enterobacter cloacae) | MIC50 (Morganella morganii) | MIC50 (Shigella sonnei) | MIC50 (Clostridium perfringens) | MIC50 (Proteus mirabilis) | MIC50 (Escherichia coli)
0.03 µg/mL: MIC50 (Streptococcus pneumoniae [3]) | MIC50 (Streptococcus salivarius) | MIC50 (Streptococcus pneumoniae [19]) | MIC50 (Streptococcus pyogenes) | MIC90 (Streptococcus pyogenes) | MIC50 (Streptococcus mitis)
8 µg/mL: MIC50 (Klebsiella aerogenes) | MIC50 (Pseudomonas aeruginosa) | MIC90 (Citrobacter koseri) | MIC90 (Clostridium perfringens) | MIC90 (Proteus mirabilis) | MIC90 (Escherichia coli) | MIC50 (Klebsiella pneumoniae [21])
0.125 µg/mL: MIC (Fusobacterium sp.) | MIC90 (Streptococcus pneumoniae [17]) | MIC [18]
> 64 µg/mL: MIC90 (Pseudomonas aeruginosa)
